Screening data: PubChem, several laboratories
MT stabilize HCS: microtubule stabilizers in HeLa cells, primary screen, imaging, high-content imaging; actives 0.83% (n = 200,000); % tubulin-high responders, % at 10 µM; AID 2205, 2009; HeLa tubulin immunostaining HCS, 24 h; share of cells brighter than vehicle mean+2SD;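 active means plate Z-score above 3 for both tubulin-high and condensed-nucleus cell shares, with cell loss under 80%, at 10 µM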;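 further: anti alpha tubulin signal scored within the nucleus-defined area of each cell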
b-catenin transl: modulators of beta-catenin nuclear translocation, primary screen, imaging, HeLa cells, immunofluorescence, high-content | actives 0.3% (n = 190,000) | nuclear translocation activity, % at 5 µM | AID 1665, 2009;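 active means nuclear translocation activity above 50% at 5 µM, with a well cell count of 50 or more; inconclusive means wells under 50 cells across six images, flagged as toxic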;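 further: per-cell ratio of nuclear to cytoplasmic median beta-catenin stain intensity; plate controls were DMSO negative control for no effect and GSK-3 inhibitor IX positive control for full effect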
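Test system: human HeLa cells, native beta-catenin. Compound dosing: 5 µM primary single dose, 0.1% DMSO, 0.02–20 µM confirmation series. Incubation: compound exposure 24 h at 37°C. Detection: beta-catenin immunostaining with DAPI counterstain, 20x imaging, 6 fields/well. Read-out basis: Nuclear/cytoplasmic beta-catenin signal ratio, % activation.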
ROMK primary: ROMK potassium channel modulators, primary screen, cell-based, thallium flux, MLSMR library. B-score at 10 µM. Tet-inducible ROMK, thallium flux fluorescence; actives lie on both sides. actives 2% (n = 130,000);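 active means signal ratio slope over the read window, or its plate-corrected B-score, at least 3 SD from the plate mean, either direction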;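 further: B-score of the F/F0 ratio slope over 7 to 12 s after thallium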
Target sequence (P48048 whole entry, looked up): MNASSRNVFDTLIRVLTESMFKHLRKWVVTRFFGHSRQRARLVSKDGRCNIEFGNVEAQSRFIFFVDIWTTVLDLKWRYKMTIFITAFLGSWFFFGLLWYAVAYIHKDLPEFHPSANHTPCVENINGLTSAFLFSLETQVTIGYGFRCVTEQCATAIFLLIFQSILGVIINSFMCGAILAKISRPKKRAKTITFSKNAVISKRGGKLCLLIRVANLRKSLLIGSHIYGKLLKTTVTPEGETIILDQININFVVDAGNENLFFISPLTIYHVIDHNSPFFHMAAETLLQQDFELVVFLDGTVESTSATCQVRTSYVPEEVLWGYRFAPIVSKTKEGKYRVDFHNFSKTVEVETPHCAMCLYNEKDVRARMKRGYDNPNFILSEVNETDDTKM
ROMK retest: ROMK channel modulator hit retest, confirmation, cell-based, thallium flux, duplicate, resupplied hits; shares compounds with ROMK primary; actives 54% (n = 3,000); normalized thallium flux (F/F0 slope) at 10 µM; AID 1917, 2009; fluorescence ratio; active compounds read low;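 active means Flux at 10 µM at least 3 SD below or above vehicle control mean in one or both replicates; inconclusive means no clear call, values can overlap the other calls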
An asterisk follows results filed as active; u = inconclusive; x = no result shown. This is a sample that favours compounds with a hit; in the whole collection about 1.9% have one here.

SMILES	MT stabilize HCS	b-catenin transl	ROMK primary	ROMK retest
O=C(CCC1CCCN(C(=O)c2ccco2)C1)NCc1ccccc1F (configuration not stated)	8.0	-1.2	0.225	x
Cc1noc(C)c1COc1ccc(CC(=O)NCc2ccccc2)cc1	19.7*	29.2	3.12*	0.101*
CCCNC(=O)C/C(C)=N/NC(=O)COc1ccc(C)cc1Br	4.3	4.6	x	x
COc1ccc(Cc2nc(-c3cccs3)no2)cc1	2.1	-4.9	-0.519	x
O=[N+]([O-])c1ccc(/C=C/c2ccc3ccccc3n2)cc1	3.5	5.5	-1.4	x
CCCSc1nc2sc3c(c2c(=O)[nH]1)CCN(Cc1ccccc1)C3	2.2	0.5	-5.43*	0.0302*
O=C(CC12CC3CC(CC(C3)C1)C2)N1CCN(S(=O)(=O)c2cccs2)CC1	1.3	-1.5	-0.344	x
CN1CCCN(Cc2nc(-c3ccc(Cl)cc3)no2)CC1	2.2	-2.2	1.69	x
CCn1c(C(C)NC(=O)c2cccs2)n[nH]c1=S (configuration not stated)	3.7	-2.8	x	x
COc1ccc(CNC(=O)[C@H](C)NC(=O)C2CCN(S(=O)(=O)c3ccc(C)cc3)CC2)cc1	3.0	-4.1	0.67	0.0751
Cc1cccc(S(=O)(=O)Nc2ccc(-c3nc4ccc(C)cc4s3)cc2)c1	2.9	0.5	x	0.0787
CC(=O)N1CC=C2C(C#N)=C(N)C(C#N)(C#N)C(CCc3ccccc3)C2C1 (configuration not stated)	2.7	4.6	-2.68*	0.0617*
CS(=O)(=O)c1nc(-c2ccc(F)cc2)cc(C(F)(F)F)n1	2.4	-0.5	-2.55*	0.0583*
OCc1cn(-c2ccccc2)nc1-c1ccc2c(c1)OCCO2	1.1	x	-0.228	x
COc1ccccc1C1CC(=O)Nc2cc3c(cc21)OCCO3 (configuration not stated)	13.4	-3.3	x	x
CC(C)(C)CC(C)(C)NCC(O)COc1c(F)cc(Br)cc1F (configuration not stated)	1.6	x	-3.23*	0.0536*
Cn1c(/C(C#N)=C/C2CC=CCC2)nc2ccccc21 (configuration not stated)	4.9	1.5	x	x
O=C(COc1ccccc1)Nc1nccs1	2.8	-4.3	2.96*	0.0767
C=CCOc1ccc(/C=N/O)cc1Cl	6.1	x	x	x
N=c1sccn1CC(=O)N1N=C(c2ccc(Cl)cc2)CC1c1ccco1 (configuration not stated)	2.7	3.7	-3.18*	0.0641*
CCOC(=O)Cn1c(=N)n(CCOc2ccc3ccccc3c2)c2ccccc21	0.9	0.8	-4.17*	0.0561*
CCc1cccc(NC(=O)c2ccc3c(=O)n4c(nc3c2)CCCCC4)c1	x	1.9	-0.28	x
Cc1ccc(C(C)C)c(OCc2nn(CC(=O)c3ccc(Cl)cc3)c3[n+]2CCCCC3)c1	8.5	0.0	-7.55*	0.049*
CCC(NC(=O)c1cccc(Cn2cc([N+](=O)[O-])cn2)c1)c1ccc(C(C)C)cc1 (configuration not stated)	1.3	-5.8	-0.668	x
Cc1nnc2sc(-c3cccc4ccccc34)nn12	12.5	1.1	-5.2*	0.0538*
SMILES	MT stabilize HCS	b-catenin transl	ROMK primary	ROMK retest
CC1(C)[C@@H](O)CC[C@]2(C)C3C(O)C=C4[C@H]5C[C@@](C)(C(=O)O)CC[C@]5(C)CC[C@]4(C)[C@]3(C)CC[C@@H]12 (some centres not stated)	x	-1.9	x	0.086
Cc1ccc(S(=O)(=O)Nc2c(C)nc3nc[nH]n3c2=O)c(C)c1	2.0	-0.4	x	x
Cc1ccc(CNC(=O)Cc2ccc(-c3ccccc3)cc2)cc1	16.0	x	x	x
COc1cc(CNC(C)(C)CO)cc(Br)c1OCc1ccc(Cl)cc1	3.4	3.0	-5.14*	0.0564*
Cc1ccc(C(C(=O)NC2CCCCC2)N(Cc2ccco2)C(=O)Cc2c[nH]c3ccccc23)o1 (configuration not stated)	1.4	-0.9	x	u
CC1=NN(C(=O)c2cc(C)nn2C)C(O)(C(F)(F)F)C1 (configuration not stated)	1.3	-3.9	-0.00106	x
CC(CCc1ccccc1)NC(=O)c1ccco1 (configuration not stated)	4.2	0.5	0.128	x
CCCCCCCCOC(=O)c1c(CSC(=N)N)n(C)c2cc(Br)c(OC(C)=O)cc12	x	0.5	x	u
Cc1cnnn1-c1ccc([N+](=O)[O-])cc1	2.1	-0.9	-3.24*	0.0772
N=c1n(CC(=O)c2cccs2)c2ccccc2n1Cc1ccccc1	x	1.6	x	x
CC(=O)N(C(C)=O)N1C(=O)/C(=C/c2ccc(Cl)cc2)SC1=S	4.7	-1.0	-3.16*	0.0532*
CC1(C)CC(=O)C2=C(C1)NC1=C(C(=O)c3ccccc31)C2c1ccccc1 (configuration not stated)	4.4	-1.3	x	x
